Laboratory results: ChEMBL document CHEMBL1125395, “Development of high-affinity 5-HT3 receptor antagonists. 1. Initial structure-activity relationship of novel benzamides” (J Med Chem, 1992)

Legend:
Mustela putorius furo [1] = assay: Antiemetic activity (intravenous administration) against cisplatin-induced emesis in ferret, as the dose required to increase latency to first emetic bout by 100%; format: functional
How it was run: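 Nonfasted castrated male Fitch ferrets (1-2 kg) with jugular vein catheter implanted under pentobarbital ≥48 h earlier. Drug in 0.9% saline, 2 mL/kg iv, 30 min before and 45 min after cisplatin (3 mg/kg iv). Emetic latency recorded over 4 h; % increase vs tandem vehicle; dose raising mean latency 100%. 3-12 ferrets/dose, ≥3 doses, 95% confidence limits.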

Mustela putorius furo [2] = assay: Antiemetic activity (oral administration) against cisplatin-induced emesis in ferret, as the dose required to increase latency to first emetic bout by 50%; format: functional
How it was run: (§1)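 Nonfasted castrated male Fitch ferrets (1-2 kg), each used once. Drug dissolved/suspended in 0.5% methylcellulose in gelatin capsule, given po 60 min before cisplatin 3 mg/kg iv (via jugular catheter). Vehicle controls in tandem. Observed 4 h; emetic episodes and latency to first bout recorded. ED50 from 3-12 animals per dose, at least 3 doses, with 95% confidence limits.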

Mustela putorius furo [3] = assay: Antiemetic activity (intravenous administration) against cisplatin-induced emesis in ferret, as the dose required to reduce emetic episodes to 50% of control value; format: functional
How it was run: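 Castrated male Fitch ferrets (1-2 kg, nonfasted), jugular catheter implanted ≥48 h prior. Compound in 0.9% saline iv (2 mL/kg) 30 min before and 45 min after cisplatin 3 mg/kg iv. Emetic episodes counted for 4 h post-cisplatin, % inhibition vs vehicle controls run in tandem; dose halving episodes from 4-10 animals/dose, ≥3 doses, 95% confidence limits.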

[4] = biological target: T1, Serotonin 3 (5-HT3) receptor (Rattus norvegicus, UniProt P35563+Q9JJ16); assay: Displacement of the 5-hydroxytryptamine 3 receptor ligand [3H]GR-65630 from rat brain cortical membranes.; format: cell membranes, Membrane
T1 sequence (P35563 whole entry): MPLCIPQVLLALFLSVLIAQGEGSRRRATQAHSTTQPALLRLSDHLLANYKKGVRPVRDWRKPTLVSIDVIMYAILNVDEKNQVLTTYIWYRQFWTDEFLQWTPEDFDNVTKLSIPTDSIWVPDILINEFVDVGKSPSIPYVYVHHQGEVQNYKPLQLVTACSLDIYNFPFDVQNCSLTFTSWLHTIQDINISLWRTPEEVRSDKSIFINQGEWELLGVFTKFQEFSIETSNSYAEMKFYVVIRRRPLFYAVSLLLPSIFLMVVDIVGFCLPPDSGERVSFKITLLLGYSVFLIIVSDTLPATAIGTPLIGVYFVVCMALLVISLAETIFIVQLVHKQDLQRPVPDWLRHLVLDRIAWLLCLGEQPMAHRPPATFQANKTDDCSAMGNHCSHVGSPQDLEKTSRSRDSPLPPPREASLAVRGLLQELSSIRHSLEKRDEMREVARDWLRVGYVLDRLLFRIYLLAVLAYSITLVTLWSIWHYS
T1 sequence (Q9JJ16 whole entry): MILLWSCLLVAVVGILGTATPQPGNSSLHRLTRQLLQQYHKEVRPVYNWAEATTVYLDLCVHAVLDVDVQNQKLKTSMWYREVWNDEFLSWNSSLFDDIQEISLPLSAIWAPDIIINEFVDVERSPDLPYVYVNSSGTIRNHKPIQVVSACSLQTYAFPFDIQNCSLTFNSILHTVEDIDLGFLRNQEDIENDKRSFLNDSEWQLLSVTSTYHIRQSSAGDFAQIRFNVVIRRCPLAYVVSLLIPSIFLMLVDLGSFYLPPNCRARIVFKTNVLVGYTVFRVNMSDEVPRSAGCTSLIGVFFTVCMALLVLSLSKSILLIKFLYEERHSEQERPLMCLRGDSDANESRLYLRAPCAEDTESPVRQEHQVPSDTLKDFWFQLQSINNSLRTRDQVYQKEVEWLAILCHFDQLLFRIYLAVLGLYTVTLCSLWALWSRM
How it was run: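 Entorhinal cortex from frozen rat brains homogenized, spun 40000g 10 min in HEPES buffer (25 mM HEPES, CaCl2 5 mM, pH 7.4). Filtration, Tris pH 7.7 washes, scintillation counting. Four-six concentrations in triplicate; Ki via Cheng-Prusoff.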

Mustela putorius furo [5] = assay: Antiemetic activity (oral administration) against cisplatin-induced emesis in ferret, as the dose required to reduce emetic episodes to 50% of control value; format: functional; how it was run: as §1

Compound	ED100 (Mustela putorius furo [1])	ED50 (Mustela putorius furo [2])	ED50 (Mustela putorius furo [3])	Ki [4]	ED50 (Mustela putorius furo [5])
CCN(CC)CCNC(=O)c1cc(Cl)c(N)cc1OC [METOCLOPRAMIDE]	2.1 mg/kg	> 5 mg/kg	1.45 mg/kg	995 nM	6.17 mg/kg
O=C(NC1CN2CCC1CC2)c1cc(Cl)cc2c1OCCCCC2 (stereo unspecified)	–	–	–	4.7 nM	–
COc1cc(N)c(Cl)cc1C(=O)NC1CN2CCC1CC2 (stereo unspecified) [ZACOPRIDE]	–	–	–	1.5 nM	–
O=C(NC1CN2CCC1CC2)c1cc(Cl)cc2c1OCCCC2 (stereo unspecified)	–	–	–	1.22 nM	–
CN1CC2CCC1CC(OC(=O)c1c[nH]c3ccccc13)C2 (stereo unspecified)	–	–	–	1.66 nM	–
O=C(NC1CN2CCC1CC2)c1cc(Br)cc2c1OCCCC2 (stereo unspecified)	–	–	–	2.16 nM	–
CN1C2CCCC1CC(NC(=O)c1nn(C)c3ccccc13)C2 (stereo unspecified) [GRANISETRON]	0.082 mg/kg	0.117 mg/kg	0.226 mg/kg	–	0.119 mg/kg
O=C(NC1CN2CCC1CC2)c1cc(Cl)cc2c1OC1(CCCCC1)C2 (stereo unspecified)	0.006 mg/kg	–	0.002 mg/kg	1.07 nM	–
COc1c(C(=O)NC2CN3CCC2CC3)cc(Cl)cc1C1CCCCC1 (stereo unspecified)	–	–	–	6.09 nM	–
O=C(N[C@H]1CN2CCC1CC2)c1cc(Cl)cc2c1OC1(CCCCC1)C2	0.055 mg/kg	–	0.099 mg/kg	0.89 nM	–
Nc1c(Cl)cc2c(c1C(=O)NC1CN3CCC1CC3)OCCCC2 (stereo unspecified)	–	–	–	> 100 nM	–
O=C(N[C@@H]1CN2CCC1CC2)c1cc(Cl)cc2c1OC1(CCCCC1)C2	0.005 mg/kg	0.004 mg/kg	0.009 mg/kg	0.19 nM	0.009 mg/kg
O=C(NC1CCN2CCCC1C2)c1cc(Cl)cc2c1OCCCC2 (stereo unspecified)	–	–	–	63 nM	–
O=C(NC1CN2CCC1CC2)c1cccc2c1OCCCC2 (stereo unspecified)	–	–	–	13.8 nM	–
CC1(C)CCCc2cc(Cl)cc(C(=O)NC3CN4CCC3CC4)c2O1 (stereo unspecified)	–	–	–	15.6 nM	–
Cc1nccn1CC1CCc2c(c3ccccc3n2C)C1=O (stereo unspecified) [ONDANSETRON]	0.015 mg/kg	0.031 mg/kg	0.008 mg/kg	–	0.28 mg/kg
CCC(C)Oc1c(C(=O)NC2CN3CCC2CC3)cc(Cl)cc1C1CCCCC1 (stereo unspecified)	–	–	–	> 30 nM	–
COc1ccc(Cl)cc1C(=O)NC1CN2CCC1CC2 (stereo unspecified)	–	–	–	46.8 nM	–
